Laboratory results from ChEMBL document CHEMBL1159129, “Novel amidino substituted 2-phenylbenzothiazoles: synthesis, antitumor evaluation in vitro and acute toxicity testing in vivo” (Bioorg Med Chem, 2010).

Tests used:
[1] = tested on: MCF7; assay: Growth inhibition of human MCF7 cells after 72 hrs by MTT assay; type: functional, cell-based; conditions: MCF7, 72 h
Method in brief: (§1)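 Modified NCI protocol. Cells were plated on day 0 at 1-3 × 10^4 cells/mL according to doubling time. Agents were dissolved in DMSO (stock 4 × 10^-2 M) and serially diluted 10-fold in medium (10^-8–10^-4 M), with 72 h exposure. Viability by MTT (mitochondrial dehydrogenase). Four wells, three independent runs. IC50 from linear regression of the two concentrations flanking 50% growth.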

[2] = tested on: HCT-116; assay: Growth inhibition of human HCT116 cells after 72 hrs by MTT assay; type: functional, cell-based; conditions: HCT-116, 72 h; method in brief: as §1
[3] = tested on: NCI-H460; assay: Growth inhibition of human H460 cells after 72 hrs by MTT assay; type: functional, cell-based; conditions: NCI-H460, 72 h
Method in brief: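 H460 lung carcinoma cells grown as monolayers in DMEM with 10% FBS, 2 mM glutamine, penicillin/streptomycin, 5% CO2, 37 °C. Seeded day 0 at 1-3 × 10^4 cells/mL. DMSO stocks (4 × 10^-2 M) were diluted in medium to five 10-fold concentrations, 10^-8 to 10^-4 M, for 72 h. MTT read-out, quadruplicate, three experiments. IC50 by linear regression of concentrations bracketing 50% growth.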

[4] = tested on: SW-620; assay: Growth inhibition of human SW620 cells after 72 hrs by MTT assay; type: functional, cell-based; conditions: SW-620, 72 h; method in brief: as §1
[5] = tested on: MOLT-4; assay: Growth inhibition of human MOLT4 cells after 72 hrs by MTT assay; type: functional, cell-based; conditions: MOLT-4, 72 h
Method in brief: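 MOLT-4 leukemia cells grown in suspension in RPMI with 10% FBS, 2 mM glutamine, penicillin/streptomycin, 5% CO2, 37 °C. Inoculated at 1-3 × 10^4 cells/mL. Compounds from 4 × 10^-2 M DMSO stock were tested at 10^-8 to 10^-4 M (10-fold steps) for 72 h, then MTT. Quadruplicates in three experiments. IC50 interpolated by linear regression around 50% growth; '>' highest concentration when not reached.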

[6] = Acute toxicity in po dosed BALB/c mouse; type: organism-based; conditions: in vivo
Method in brief: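 Female nulliparous, non-pregnant BALB/c mice, 12 weeks old, housed singly; food withheld 3-4 h before and 1-2 h after dosing. Single gavage dose in physiological saline (sonicated 15 min at 69 °C just before use), 0.5 mL/25 g body mass. OECD 425 up-and-down procedure, one animal per 24 h, dose adjusted by prior outcome; LD50 by maximum likelihood (AOT425StatPgm), 95% confidence interval.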

| IC50 [1] [µM] | IC50 [2] [µM] | IC50 [3] [µM] | IC50 [4] [µM] | IC50 [5] [µM] | SMILES | LD50 [6] [mg/kg] |
| --- | --- | --- | --- | --- | --- | --- |
| 1 | 2 | 2 | 0.8 | 3 | c1cc(-c2nc3ccc(C4=NCCN4)cc3s2)ccc1C1=NCCN1 | – |
| 3 | 3 | 3 | 2 | 2 | O=[N+]([O-])c1ccc2nc(-c3ccc(C4=NCCN4)cc3)sc2c1 | – |
| 11 | 8 | 4 | 7 | 17 | O=[N+]([O-])c1ccc(-c2nc3ccc(C4=NCCN4)cc3s2)cc1 | – |

The next lines start with the compound.

| SMILES | IC50 [1] [µM] | IC50 [2] [µM] | IC50 [3] [µM] | IC50 [4] [µM] | IC50 [5] [µM] | LD50 [6] [mg/kg] |
| --- | --- | --- | --- | --- | --- | --- |
| N=C(N)c1ccc2nc(-c3ccc([N+](=O)[O-])cc3)sc2c1 | 2 | 2 | 1 | 2 | 2 | – |
| Cl.N=C(N)c1ccc2nc(-c3ccc(N)cc3)sc2c1 | 9 | 10 | 4 | 7 | 3 | 67.3 |
| Cl.Nc1ccc2nc(-c3ccc(C4=NCCN4)cc3)sc2c1 | 1 | 1 | 0.3 | 0.3 | 1 | 250 |
| N=C(N)c1ccc(-c2nc3ccc([N+](=O)[O-])cc3s2)cc1 | 1 | 1 | 1 | 2 | 1 | – |
| N=C(N)c1ccc(-c2nc3ccc(C(=N)N)cc3s2)cc1 | 11 | 64 | 78 | > 100 | > 100 | – |
| Cl.N=C(N)c1ccc(-c2nc3ccc(N)cc3s2)cc1 | 0.2 | 3 | 0.2 | 4 | 2 | 250 |
| Cl.Nc1ccc(-c2nc3ccc(C4=NCCN4)cc3s2)cc1 | 1.7 | 1 | 0.4 | 0.7 | 1 | 696 |
